The values that follow come from ChEMBL document CHEMBL1129405, “In vitro and in vivo evaluation of 6-azido-2',3'-dideoxy-2'-fluoro-beta-D-arabinofuranosylpurine and N6-methyl-2',3'-dideoxy-2'-fluoro-beta-D-arabinofuranosyladenine as prodrugs of the anti-HIV nucleosides 2'-F-ara-ddA and 2'-F-ara-ddI” (J Med Chem, 1996).

The nature of data set [1]: (§1) The ratio of AUC /dose(uM); not detected. The format is ADME.
The test system of data set [2] is Mus musculus. Briefly: t1/2 was measured AT 112 mg/kg dose by intravenous administration in mice brain; not detected. The settings on record: in vivo.
The test system of data set [3] is Mus musculus. Briefly: Pharmacokinetic parameter AUC was measured at 112 mg/kg dose by intravenous administration in mice brain; AUC (mM.h); not detected. The settings on record: in vivo. The format is ADME, organism-based. Set-up: dose 112 mg/kg, route intravenous. The gist of the method:
(§2)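 Female NIH-Swiss mice (24-28 g), tail-vein injection of 112 mg/kg (437 µmol/kg) in saline (15 mg/mL); three mice per time point, ether anesthesia, exsanguination by heart puncture; serum and brain (homogenized 1:1 g:mL in ice-cold isotonic 0.05 M phosphate, pH 7.4) assayed by HPLC, UV 260 nm. Noncompartmental analysis of mean concentrations; AUC by Lagrange interpolation, extrapolated via terminal slope (last 3-5 points); t1/2 = 0.693/λz; AUC normalized to µmol/kg dose.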

A short description of data set [4]: (§3) The ratio of AUC /dose (uM). The format is ADME.
The nature of data set [5]: as §3. The format is ADME. This is another data set of the same source.
For data set [6], the system named is Mus musculus. Kind of data set: Pharmacokinetic parameter AUC was measured at 112 mg/kg dose by intravenous administration using FMAddA as substrate in mice brain; AUC 0-r (mM.h); not detected. It counts as ADME, organism-based. Set-up: dose 112 mg/kg, route intravenous. The settings on record: in vivo. The method, boiled down:
as §2

In data set [7] the test system is Mus musculus. Kind of data set: t1/2 was measured at 55 mg/kg dose by oral administration in mice brain; t1/2 (h); not detected. It counts as ADME, organism-based. Further details: dose 55 mg/kg, route oral. The settings on record: in vivo.
A short description of data set [8]: as §1. It counts as ADME. The source holds these as a separate data set.
Data set [9] can be described thus: The ratio of AUC /dose(uM). It counts as ADME.
Data set [10] deals with Mus musculus. Briefly: Pharmacokinetic parameter AUC was measured at 55 mg/kg dose by oral in mice brain; AUC (mM.h); not detected. The format is ADME, organism-based. Set-up: dose 55 mg/kg, route oral. The settings on record: in vivo.
The subject of data set [11] is Mus musculus. Briefly: The ratio of AUC / dose (mM.h/uMol)/kg at 112 mg/kg dose after oral administration in mice serum; AUC/Dose (uM). It counts as ADME, organism-based. Further details: dose 112 mg/kg, route oral. The settings on record: in vivo.
The subject of data set [12] is Mus musculus. Briefly: The ratio of AUC / dose (mM.h/uMol)/kg at 112 mg/kg dose after intravenous administration in mice brain; AUC/Dose (uM). The format is ADME, organism-based. Set-up: dose 112 mg/kg, route intravenous. The settings on record: in vivo. The gist of the method:
as §2

In data set [13] the test system is Mus musculus. Briefly: The ratio of AUC / dose (mM.h/umol)/kg at 112 mg/kg dose after intravenous administration in mice serum. It counts as ADME, organism-based. Further details: dose 112 mg/kg, route intravenous. The settings on record: in vivo. The method, boiled down:
as §2

The test system of data set [14] is Mus musculus. Briefly: The ratio of AUC / dose (mM.h/uMol)/kg at 112 mg/kg dose after intravenous administration in mice serum; AUC/Dose (uM). Set-up: dose 112 mg/kg, route intravenous. The format is ADME, organism-based. The settings on record: in vivo. The gist of the method: as §2

Molecules are shown by their SMILES.

On to `OCC1CC(F)C(n2cnc3c(O)ncnc32)O1` (stereo not drawn), for which the Ratio result in data set [1] is “Not detected”; in [4], 0.48; in data set [5] it was 0.13; in [8], “Not detected”; in [9], 0.046. In addition, the T1/2 entry in [2] and in data set [7] was “Not detected” each time. Moreover, the AUC result in data set [3], in data set [6] and in [10] was “Not detected” each time.
In the case of `[N-]=[N+]=Nc1ncnc2c1ncn2C1OC(CO)CC1F` (stereo not drawn), the Ratio stood at 0.19 in data set [11], 0.06 in data set [12] and 1.01 in [13].
As to `Nc1ncnc2c1ncn2[C@@H]1O[C@H](CO)C[C@@H]1F` [LODENOSINE], the results for the Ratio in [14], in [11] and in [12] were 0.04, 0.005 and 0.02, respectively.
On to `CNc1ncnc2c1ncn2C1OC(CO)CC1F` (stereo not drawn), for which the results for the Ratio in [14] and in data set [12] were 0.68 and 0.09, respectively.
